Active and inactive are the calls of the source. The calls are words filed in the database; no cut-off is given here.
Columns and labels:
PANC-1 [1] = assay: Antiausteritic activity against human PANC1 cells in nutrient-deprived medium measured after 24 hrs by WST8 assay; assay type: functional
Method in brief: (§1)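 Human pancreatic cancer cells were seeded at 1.5 × 10^4/well in DMEM for 24 h at 37 °C under 5% CO2. After two PBS washes, cells received serially diluted samples in DMEM (nutrient-rich) or NDM (pH 7.4), with a control and blank on each plate. After 24 h, cells were washed and given DMEM with 10% WST-8 for 3 h, then A450 was read. Viability (mean of three wells) = (sample − blank)/(control − blank) × 100. For NDM, PC50 is the concentration killing 50% of cells preferentially. Arctigenin was the positive control.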

PANC-1 [2] = assay: Cytotoxicity against human PANC1 cells in DMEM measured after 24 hrs by WST8 assay; assay type: cell-based; conditions: panc-1, 24 h; method in brief: as §1
PANC-1 [3] = assay: Antiausteritic activity against human PANC1 cells in nutrient-deprived medium assessed as changes in cell morphology by measuring increase in round appearance at 1.5 uM after 24 hrs by ethidium bromide/acridine orange staining based fluorescence imaging method; assay type: functional
Method in brief: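 PANC-1 cells were seeded at 6 × 10^4/well in DMEM and held 24 h at 37 °C under 5% CO2. They were washed twice with PBS, then switched to NDM alone (control) or with compound at 1.5 μM for 24 h. EB/AO reagent was added for 5 min, and cells were imaged under fluorescence and phase contrast (20×). Green AO marks live cells; red EB marks dead cells.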

COc1cc(O)c(C(=O)[C@@H]2CC=C(C)[C@H](CC=C(C)C)[C@H]2c2ccccc2)c(O)c1
PC50 (PANC-1 [1]): 7.8 µM
Activity (PANC-1 [2]): Non-Toxic

COc1cc(O)cc(O)c1C(=O)[C@@H]1CC=C(C)[C@H](CC=C(C)C)[C@H]1c1ccccc1
PC50 (PANC-1 [1]): 7.4 µM
Activity (PANC-1 [2]): Non-Toxic

COc1cc(O)cc(O)c1C(=O)[C@@H]1CC=C(C)[C@@H](CC=C(C)C)[C@H]1c1ccccc1
PC50 (PANC-1 [1]): 1 µM
Activity (PANC-1 [2]): Non-Toxic

COc1cc(O)c(C(=O)[C@@H]2CC=C(C)[C@@H](CC=C(C)C)[C@H]2c2ccccc2)c(O)c1 [(-)-NICOLAIOIDESIN B]
PC50 (PANC-1 [1]): 2.1 µM
Activity (PANC-1 [2]): Non-Toxic

COc1cc(O)c(C(=O)[C@@H]2[C@@H](CC=C(C)C)C(C)=CC[C@H]2c2ccccc2)c(O)c1
PC50 (PANC-1 [1]): 7.2 µM
Activity (PANC-1 [2]): Non-Toxic

CC(C)=CC[C@@H]1C(C)=CC[C@@H](c2ccccc2)[C@@H]1C(=O)c1c(O)cc(O)cc1O [4-HYDROXYPANDURATIN A]
PC50 (PANC-1 [1]): 3.1 µM
Activity (PANC-1 [2]): Non-Toxic

COc1cc(O)cc(O)c1C(=O)[C@@H]1[C@H](CC=C(C)C)C(C)=CC[C@H]1c1ccccc1
PC50 (PANC-1 [1]): 2.8 µM
Activity (PANC-1 [2]): Non-Toxic

COc1cc(O)cc(O)c1C(=O)[C@@H]1[C@H](/C=C/C(C)(C)OC)C(C)=CC[C@H]1c1ccccc1
PC50 (PANC-1 [1]): 10.5 µM
Activity (PANC-1 [2]): Non-Toxic

COc1cc(C[C@H]2C(=O)OC[C@@H]2Cc2ccc(OC)c(OC)c2)ccc1O [ARCTIGENIN]
PC50 (PANC-1 [1]): 0.83 µM

COc1cc(O)c(C(=O)[C@@H]2[C@H](CC=C(C)C)C(C)=CC[C@H]2c2ccccc2)c(O)c1 [PANDURATIN A]
PC50 (PANC-1 [1]): 7.8 µM
Activity (PANC-1 [2]): Non-Toxic

COc1cc(O)c(C(=O)[C@@H]2[C@H](/C=C/C(C)(C)O)C(C)=CC[C@H]2c2ccccc2)c(O)c1
PC50 (PANC-1 [1]): 6.6 µM
Activity (PANC-1 [2]): Non-Toxic

COc1cc(O)c(C(=O)[C@@H]2[C@H](C/C=C(\C)CO)C(C)=CC[C@H]2c2ccccc2)c(O)c1
PC50 (PANC-1 [1]): 6.3 µM
Activity (PANC-1 [2]): Non-Toxic

CC(C)=CC[C@H]1C(C)=CC[C@@H](c2ccccc2)[C@@H]1C(=O)c1c(O)cc(O)cc1O
PC50 (PANC-1 [1]): 5.8 µM
Activity (PANC-1 [2]): Non-Toxic

C=C(C)C(O)C[C@@H]1C(C)=CC[C@@H](c2ccccc2)[C@@H]1C(=O)c1c(O)cc(OC)cc1O (some centres not stated)
PC50 (PANC-1 [1]): 18.1 µM
Activity (PANC-1 [2]): Non-Toxic

COc1cc(O)c(C(=O)[C@@H]2CC=C(CCC=C(C)C)C[C@H]2c2ccccc2)c(O)c1
PC50 (PANC-1 [1]): 0.84 µM
Activity (PANC-1 [2]): Non-Toxic
Activity (PANC-1 [3]): Active

COc1cc(O)c(C(=O)[C@@H]2CC=C(C)[C@@H](/C=C/C(C)(C)O)[C@H]2c2ccccc2)c(O)c1
PC50 (PANC-1 [1]): 3.3 µM
Activity (PANC-1 [2]): Non-Toxic

Reference: ChEMBL document CHEMBL4004817, “Constituents of the Rhizomes of Boesenbergia pandurata and Their Antiausterity Activities against the PANC-1 Human Pancreatic Cancer Line” (J Nat Prod, 2017)
